Results collected from several papers.
Each line is one published result; the experiments were not run side by side.
Target: Serine/threonine-protein kinase Chk2 (CHEK2, Homo sapiens, UniProt O96017)

SMILES	test	conditions	endpoint	result
COc1cc(Nc2ncc(F)c(Nc3ccc4c(n3)NC(=O)C(C)(C)O4)n2)cc(OC)c1OC	binding, competition with immobilised ligand	10 µM	inhibition	45%
CC(C)(C)c1cc(C=C(C#N)C#N)cc(Br)c1O	enzyme activity, inhibitor	0.5 µM	remaining activity	104%
Cn1cc(-c2cccc(N3CCc4c(sc5c4CC(C)(C)C5)C3=O)c2CO)cc(Nc2ccncn2)c1=O	enzyme activity, inhibitor	1 µM	inhibition	1%
O=c1[nH]c2ccccc2n1C1CCN(Cc2ccc(-c3[nH]c4cc5ncnc5cc4nc3-c3ccccc3)cc2)CC1	cell-free assay	0.5 µM	remaining signal	100%
Cc1nn(C)cc1-c1nc2c(N3CCN(Cc4ccc(Cl)cc4)CC3)c(Cl)cnc2[nH]1	binding, competition with immobilised ligand	1 µM	remaining binding	100%
N#CC1(c2ccccn2)CCN(Cc2cc(C(=O)O)c(=O)n3ccccc23)CC1	cell-free assay, competition with immobilised ligand	1 µM	remaining binding	87%
Cn1cc(-c2cc(F)cc(N3CCn4c(cc5c4CCCC5)C3=O)c2CO)cc(Nc2ccc(N3CCN(C4COC4)CC3)cn2)c1=O	enzyme activity, inhibitor	0.1 µM	inhibition	11%
COc1ncccc1-c1cnn2ccc(N3CCN(C(=O)OC(C)C)CC3)nc12	binding, competition with immobilised ligand	1 µM	remaining binding	77%
Cn1cncc1[C@@](O)(COc1ccc(C#N)cc1-c1ccc(OC(F)(F)F)cc1)c1ccc(C#N)cc1	cell-free assay, competition with immobilised ligand	1 µM	remaining binding	96%
Nc1ncc(-c2nc(N3CCOCC3)nc(N3CCOCC3)n2)c(C(F)F)n1	binding, competition with immobilised ligand	10 µM	remaining binding	75%
